From ChEMBL document CHEMBL1123757, “Selective thromboxane synthetase inhibitors and antihypertensive agents. New derivatives of 4-hydrazino-5H-pyridazino[4,5-b]indole, 4-hydrazinopyridazino[4,5-a]indole, and related compounds” (J Med Chem, 1987)

Assays:
Rattus norvegicus [1] = experiment: Antihypertensive activity in spontaneously hypertensive rats (SHR) measured by percentage fall in arterial pressure (AP) at 25 mg/kg administered intraperitoneally at 1 h;No significance; format: functional, organism-based; design: dose 25 mg/kg; conditions: Artery
Outline: (§1)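 Unanesthetized Okamoto-strain SHR, male and female, 8 weeks old, 300–350 g, systolic pressure ≥190 mmHg, heart rate 400–650 beats/min; five animals per dose. Given ip at 2.5 mL/kg, dissolved or suspended in normal saline or saline with 0.2% (carboxymethyl)cellulose and 1.0% Tween 80. Tail AP and CR recorded by mechanical transduction at set times; reported as percentage fall from control.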

Rattus norvegicus [2] = experiment: Antihypertensive activity in spontaneously hypertensive rats (SHR) measured by percentage fall in arterial pressure (AP) at 25 mg/kg administered intraperitoneally at 24 h;No significance; format: functional, organism-based; design: dose 25 mg/kg; conditions: Artery; outline: as §1
Homo sapiens [3] = organism: Homo sapiens; experiment: In vitro inhibition of platelet aggregation induced by […] (PRP incubated for 5 minutes at 37 degree C) at 10e-5 M; No significance; format: functional
Homo sapiens [4] = organism: Homo sapiens; experiment: In vitro inhibition of platelet aggregation induced by AA (PRP incubated for 60 minutes at 37 degree C) at 10e-5 M; No significance; format: functional
Outline: (§2)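 Human venous blood anticoagulated with 3.8% sodium citrate (1:9). PRP from centrifugation at 800 rpm for 10 min at room temperature. Count adjusted with PPP to […]. Compound in saline with 10% ethylene glycol is added to PRP and incubated at 37 °C before the agonist. Agonists: ADP 2×10^-5 M, AA 0.6 mM, PGH2 2.8 μM, adrenaline 0.6 μM. Born absorbance aggregometry; n = 5.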

Rattus norvegicus [5] = experiment: Antihypertensive activity in spontaneously hypertensive rats (SHR) measured by percentage fall in cardiac rhythm (CR) at 25 mg/kg administered intraperitoneally at 1 h;No significance; format: functional, organism-based; design: dose 25 mg/kg; conditions: Heart; outline: as §1
Rattus norvegicus [6] = experiment: Antihypertensive activity in spontaneously hypertensive rats (SHR) measured by percentage fall in cardiac rhythm (CR) at 25 mg/kg administered intraperitoneally at 3 h;No significance; format: functional, organism-based; design: dose 25 mg/kg; conditions: Heart
Outline: (§3)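 Conscious SHR (Okamoto strain), 8 weeks old, male and female, 300–350 g, systolic BP ≥190 mmHg, CR 400–650 beats/min. Given ip or po at 2.5 mL/kg in normal saline or saline with 0.2% (carboxymethyl)cellulose and 1.0% Tween 80. Tail AP and CR recorded by mechanical transduction at 1, 3, 5 and 24 h, five animals per dose. Effect expressed as % fall versus control.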

Rattus norvegicus [7] = experiment: Antihypertensive activity in spontaneously hypertensive rats (SHR) measured by percentage fall in cardiac rhythm (CR) at 25 mg/kg administered intraperitoneally at 24 h;No significance; format: functional, organism-based; design: dose 25 mg/kg; conditions: Heart; outline: as §1
Rattus norvegicus [8] = experiment: Antihypertensive activity in spontaneously hypertensive rats (SHR) measured by percentage fall in cardiac rhythm (CR) at 25 mg/kg administered intraperitoneally at 5 h;No significance; format: functional, organism-based; design: dose 25 mg/kg; conditions: Heart; outline: as §3
Rattus norvegicus [9] = experiment: Antihypertensive activity in spontaneously hypertensive rats (SHR) measured by percentage fall in arterial pressure (AP) at 25 mg/kg administered intraperitoneally at 5 h;No significance; format: functional, organism-based; design: dose 25 mg/kg; conditions: Artery; outline: as §1
Rattus norvegicus [10] = experiment: Antihypertensive activity in spontaneously hypertensive rats (SHR) measured by percentage fall in arterial pressure (AP) at 25 mg/kg administered intraperitoneally at 3 h;No significance; format: functional, organism-based; design: dose 25 mg/kg; conditions: Artery; outline: as §1
Rattus norvegicus [11] = experiment: Antihypertensive activity in spontaneously hypertensive rats (SHR) measured by percentage fall in arterial pressure (AP) at 25 mg/kg administered intraperitoneally at 3 h; format: functional, Artery; conditions: route intraperitoneal; outline: as §1
Rattus norvegicus [12] = experiment: Antihypertensive activity in spontaneously hypertensive rats (SHR) measured by percentage fall in cardiac rhythm (CR) at 25 mg/kg administered intraperitoneally at 24 h; format: functional, Heart; conditions: route intraperitoneal; outline: as §1
Rattus norvegicus [13] = experiment: Antihypertensive activity in spontaneously hypertensive rats (SHR) measured by percentage fall in arterial pressure (AP) at 25 mg/kg administered intraperitoneally at 5 h; format: functional, Artery; conditions: route intraperitoneal; outline: as §1
Rattus norvegicus [14] = experiment: Antihypertensive activity in spontaneously hypertensive rats (SHR) measured by percentage fall in cardiac rhythm (CR) at 25 mg/kg administered intraperitoneally at 3 h; format: functional, Heart; conditions: route intraperitoneal; outline: as §1
Rattus norvegicus [15] = experiment: Antihypertensive activity in spontaneously hypertensive rats (SHR) measured by percentage fall in cardiac rhythm (CR) at 25 mg/kg administered intraperitoneally at 5 h; format: functional, Heart; conditions: route intraperitoneal; outline: as §3
Rattus norvegicus [16] = experiment: Antihypertensive activity in spontaneously hypertensive rats (SHR) measured by percentage fall in arterial pressure (AP) at 25 mg/kg administered intraperitoneally at 24 h; format: functional, Artery; conditions: route intraperitoneal; outline: as §1
Rattus norvegicus [17] = experiment: Antihypertensive activity in spontaneously hypertensive rats (SHR) measured by percentage fall in arterial pressure (AP) at 25 mg/kg administered intraperitoneally at 1 h; format: functional, Artery; conditions: route intraperitoneal; outline: as §1
Rattus norvegicus [18] = experiment: Antihypertensive activity in spontaneously hypertensive rats (SHR) measured by percentage fall in cardiac rhythm (CR) at 25 mg/kg administered intraperitoneally at 1 h; format: functional, Heart; conditions: route intraperitoneal; outline: as §1
Rattus norvegicus [19] = experiment: Percent fall in systolic blood pressure, directly measured on carotid (iv on the jugular vein) of spontaneously hypertensive rats at 1 mg/kg after 90 minutes; format: functional, Artery
Outline: (§4)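 Anesthetized (sodium pentobarbital, 70 mg/kg) male and female Okamoto SHR, 8 weeks old, 300–350 g. Given iv into the jugular vein in normal saline. Arterial pressure and cardiac rhythm are recorded directly from the carotid by polygraph at set times after dosing. Each is expressed as percent change from the pre-dose control value.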

Rattus norvegicus [20] = experiment: Percent fall in systolic blood pressure, directly measured on carotid (iv on the jugular vein) of spontaneously hypertensive rats at 1 mg/kg after 45 minutes; format: functional, Artery; outline: as §4
Rattus norvegicus [21] = experiment: Percent fall in systolic blood pressure, directly measured on carotid (iv on the jugular vein) of spontaneously hypertensive rats at 1 mg/kg after 10 minutes; format: functional, Artery; outline: as §4
Rattus norvegicus [22] = experiment: Percent fall in systolic blood pressure, directly measured on carotid (iv on the jugular vein) of spontaneously hypertensive rats at 1 mg/kg after 15 minutes; format: functional, Artery; outline: as §4
Rattus norvegicus [23] = experiment: Percent fall in systolic blood pressure, directly measured on carotid (iv on the jugular vein) of spontaneously hypertensive rats at 1 mg/kg after 60 minutes; format: functional, Artery; outline: as §4
Rattus norvegicus [24] = experiment: Percent fall in systolic blood pressure, directly measured on carotid (iv on the jugular vein) of spontaneously hypertensive rats at 1 mg/kg after 75 minutes; format: functional, Artery; outline: as §4
Rattus norvegicus [25] = experiment: Percent fall in systolic blood pressure, directly measured on carotid (iv on the jugular vein) of spontaneously hypertensive rats at 1 mg/kg after 30 minutes; format: functional, Artery; outline: as §4
Rattus norvegicus [26] = experiment: Percent fall in systolic blood pressure, directly measured on carotid (iv on the jugular vein) of spontaneously hypertensive rats at 1 mg/kg after 5 minutes; format: functional, Artery; outline: as §4
Homo sapiens [27] = organism: Homo sapiens; experiment: In vitro inhibition of platelet aggregation induced by ADP-II (PRP incubated for 5 minutes at 37 degree C) at 10e-5 M; format: functional; outline: as §2
Homo sapiens [28] = organism: Homo sapiens; experiment: In vitro inhibition of platelet aggregation induced by ADP-II (PRP incubated for 60 minutes at 37 degree C) at 10e-5 M; format: functional; conditions: 1 h; outline: as §2

With `COc1ccc2c(c1)cc1c(NN)nncn12` [listing 1 of 2 here] the “Decrease in AP” value (Rattus norvegicus [1]) was “No significant values”, the “Decrease in AP” value (Rattus norvegicus [2]) was “No significant values” and the inhibition (Homo sapiens [3]) was “No significant values”. The inhibition (Homo sapiens [4]) was “No significant values”, the “Decrease in CR” value (Rattus norvegicus [5]) was “No significant values” and the “Decrease in CR” value (Rattus norvegicus [6]) was “No significant values”. The “Decrease in CR” value (Rattus norvegicus [7]) was “No significant values”, the “Decrease in CR” value (Rattus norvegicus [8]) was “No significant values” and the “Decrease in AP” value (Rattus norvegicus [9]) was “No significant values”. The “Decrease in AP” value (Rattus norvegicus [10]) was “No significant values”.
For `COc1ccc2[nH]c3c(N/N=C\c4ccccc4)nncc3c2c1`, the “Decrease in AP” value (Rattus norvegicus [11]) was 6%, the “Decrease in CR” value (Rattus norvegicus [12]) was -13% and the “Decrease in AP” value (Rattus norvegicus [13]) was 8%. For the same compound, the “Decrease in CR” value (Rattus norvegicus [14]) was -20%.
With `COc1ccc2[nH]c3c(NN=C(C)C)nncc3c2c1` the “Decrease in AP” value (Rattus norvegicus [11]) was 13%, the “Decrease in CR” value (Rattus norvegicus [15]) was -8% and the “Decrease in CR” value (Rattus norvegicus [12]) was -10%. The “Decrease in AP” value (Rattus norvegicus [13]) was 14%, the “Decrease in AP” value (Rattus norvegicus [16]) was 7% and the “Decrease in CR” value (Rattus norvegicus [14]) was -11%.
`COc1ccc2[nH]c3c(NN)nncc3c2c1` was tested, and the “Decrease in AP” value (Rattus norvegicus [17]) was 17%, the “Decrease in AP” value (Rattus norvegicus [11]) was 32% and the “Decrease in CR” value (Rattus norvegicus [15]) was -10%. The “Decrease in AP” value (Rattus norvegicus [13]) was 30%, the “Decrease in AP” value (Rattus norvegicus [16]) was 5% and the “Decrease in CR” value (Rattus norvegicus [14]) was -8%. For the same compound, the “Decrease in CR” value (Rattus norvegicus [18]) was -8%.
`NNc1[nH]ncc2c3cc(OCc4ccccc4)ccc3nc1-2.O=S(=O)(O)O` was tested, and the “Decrease in AP” value (Rattus norvegicus [17]) was 21%, the “Decrease in AP” value (Rattus norvegicus [11]) was 32% and the “Decrease in CR” value (Rattus norvegicus [15]) was 8%. For the same compound, the “Decrease in AP” value (Rattus norvegicus [13]) was 26%, the “Decrease in CR” value (Rattus norvegicus [14]) was 7% and the “Decrease in CR” value (Rattus norvegicus [18]) was 9%.
With `COc1ccc2[nH]c3c(cnn4cnnc34)c2c1` the “Decrease in AP” value (Rattus norvegicus [2]) was “No significant values”, the “Decrease in CR” value (Rattus norvegicus [7]) was “No significant values” and the “Decrease in AP” value (Rattus norvegicus [13]) was 11%. The “Decrease in CR” value (Rattus norvegicus [14]) was 10%, the “Decrease in CR” value (Rattus norvegicus [8]) was “No significant values” and the “Decrease in AP” value (Rattus norvegicus [10]) was “No significant values”.
In the case of `NNc1[nH]ncc2c3cc(O)ccc3nc1-2`, the “Decrease in blood pressure” value (Rattus norvegicus [19]) is reported as 56%, the “Decrease in blood pressure” value (Rattus norvegicus [20]) is reported as 56% and the “Decrease in blood pressure” value (Rattus norvegicus [21]) is reported as 44%. The “Decrease in blood pressure” value (Rattus norvegicus [22]) was 60%, the “Decrease in blood pressure” value (Rattus norvegicus [23]) was 67% and the “Decrease in blood pressure” value (Rattus norvegicus [24]) was 56%. For the same compound, the “Decrease in blood pressure” value (Rattus norvegicus [25]) was 56% and the “Decrease in blood pressure” value (Rattus norvegicus [26]) was 33%.
With `COc1ccc2c(c1)cc1c(NN)nncn12` [listing 2 of 2 here] the inhibition at 10 µM (Homo sapiens [27]) was 100% and the inhibition at 10 µM (Homo sapiens [28]) was 100%.
